Reference: ChEMBL document CHEMBL4049422, “Discovery of Novel Indazole Derivatives as Orally Available β3-Adrenergic Receptor Agonists Lacking Off-Target-Based Cardiovascular Side Effects” (J Med Chem, 2017)

Columns and labels:
[1] = molecular target: T1, Beta-2 adrenergic receptor (Homo sapiens, UniProt P07550); assay: Agonist activity at recombinant human beta2 adrenergic receptor expressed in CHO cells assessed as accumulation of cyclic AMP after 30 mins; format: cell-based
CYP2D6 = CYP2D6 (Homo sapiens, UniProt P10635); assay: Inhibition of CYP2D6 (unknown origin) at 10 uM relative to control; format: ADME
CYP2C8 = molecular target: T2, CYP2C8 (Homo sapiens, UniProt P10632); assay: Inhibition of CYP2C8 (unknown origin) at 10 uM relative to control; format: ADME
T2 sequence (P10632 whole entry): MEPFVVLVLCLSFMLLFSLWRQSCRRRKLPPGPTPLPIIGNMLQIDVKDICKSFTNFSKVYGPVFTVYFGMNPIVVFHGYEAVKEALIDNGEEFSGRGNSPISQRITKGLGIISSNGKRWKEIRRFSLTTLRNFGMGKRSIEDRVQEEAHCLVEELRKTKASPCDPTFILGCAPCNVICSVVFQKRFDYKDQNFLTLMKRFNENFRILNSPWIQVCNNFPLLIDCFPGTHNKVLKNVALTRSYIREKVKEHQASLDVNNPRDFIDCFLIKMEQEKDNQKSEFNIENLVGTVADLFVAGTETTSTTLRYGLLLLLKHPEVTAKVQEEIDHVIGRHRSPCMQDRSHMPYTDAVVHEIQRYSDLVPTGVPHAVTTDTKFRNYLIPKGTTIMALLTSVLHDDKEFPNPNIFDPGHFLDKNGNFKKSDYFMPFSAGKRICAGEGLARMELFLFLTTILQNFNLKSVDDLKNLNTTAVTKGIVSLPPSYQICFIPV

[2] = molecular target: T3, Alpha-1D adrenergic receptor (Homo sapiens, UniProt P25100); assay: Agonist activity at recombinant human alpha1D adrenergic receptor expressed in HEK293 cells after 6 hrs by NFAT-luciferase reporter gene assay; format: cell-based
T3 sequence (P25100 whole entry): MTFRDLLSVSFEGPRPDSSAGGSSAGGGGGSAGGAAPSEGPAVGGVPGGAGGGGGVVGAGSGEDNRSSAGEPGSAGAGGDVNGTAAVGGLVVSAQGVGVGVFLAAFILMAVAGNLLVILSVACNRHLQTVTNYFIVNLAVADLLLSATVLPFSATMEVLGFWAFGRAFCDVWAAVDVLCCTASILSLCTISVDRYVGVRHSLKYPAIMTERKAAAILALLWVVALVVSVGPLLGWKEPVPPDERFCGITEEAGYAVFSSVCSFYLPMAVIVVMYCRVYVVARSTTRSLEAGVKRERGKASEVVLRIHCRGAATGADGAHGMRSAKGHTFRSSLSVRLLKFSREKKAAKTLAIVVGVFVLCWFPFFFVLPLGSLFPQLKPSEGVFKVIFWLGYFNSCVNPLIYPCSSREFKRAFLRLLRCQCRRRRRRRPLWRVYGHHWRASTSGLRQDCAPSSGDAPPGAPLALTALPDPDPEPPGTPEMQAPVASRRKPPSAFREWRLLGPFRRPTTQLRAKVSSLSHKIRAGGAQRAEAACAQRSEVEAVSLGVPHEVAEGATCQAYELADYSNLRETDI

[3] = molecular target: T4, Alpha-1B adrenergic receptor (Homo sapiens, UniProt P35368); assay: Agonist activity at recombinant human alpha1B adrenergic receptor expressed in HEK293 cells after 6 hrs by NFAT-luciferase reporter gene assay; format: cell-based
T4 sequence (P35368 whole entry): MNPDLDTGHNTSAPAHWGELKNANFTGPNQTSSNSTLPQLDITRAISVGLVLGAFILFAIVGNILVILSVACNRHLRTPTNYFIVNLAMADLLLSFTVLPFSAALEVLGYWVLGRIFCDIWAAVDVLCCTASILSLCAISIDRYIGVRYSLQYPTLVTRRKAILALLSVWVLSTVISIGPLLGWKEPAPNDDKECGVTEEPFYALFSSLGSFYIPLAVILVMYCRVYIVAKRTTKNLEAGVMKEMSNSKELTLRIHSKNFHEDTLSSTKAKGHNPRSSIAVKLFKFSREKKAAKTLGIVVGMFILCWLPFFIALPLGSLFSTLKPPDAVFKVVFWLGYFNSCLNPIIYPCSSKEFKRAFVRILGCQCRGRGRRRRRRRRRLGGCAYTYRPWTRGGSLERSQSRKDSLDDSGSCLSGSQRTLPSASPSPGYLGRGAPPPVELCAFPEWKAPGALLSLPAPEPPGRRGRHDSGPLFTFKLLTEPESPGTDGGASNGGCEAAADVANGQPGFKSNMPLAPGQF

[4] = molecular target: Adrenoceptor beta 3 (Callithrix jacchus) (UniProt F6XZF4); assay: Agonist activity at beta3 adrenergic receptor in marmoset urinary bladder smooth muscle strips assessed as induction of KCl-precontracted muscle relaxation treated every 20 mins
[5] = Intrinsic clearance in Sprague-Dawley rat liver microsomes at 0.5 uM in presence of NADPH by LC-MS/MS analysis; format: ADME, microsome
Procedure, shortened: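 Pooled male Sprague-Dawley rat liver microsomes (0.5 mg/mL final) in 100 mM Tris-HCl pH 7.4 with NADPH-regenerating mix plus UDP-GA, test compound 0.5 µM, 20 min at 37 °C. Acetonitrile stop, LC-MS/MS. CLint,u is scaled with 44.8 mg protein/g liver and 40.0 g liver/kg, and corrected by fu from ultracentrifugation (160,000g, 16 h, 37 °C).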

Rattus norvegicus [6] = assay: Cardiotoxicity in Sprague-Dawley rat assessed as decrease in heart beat rate at 3 mg/kg, iv after 30 mins (reference value: 4.5 +/- 0.8%); format: toxicity, organism-based; design: scale not given: the % may be the effect or the level left; details: in vivo, 0.5 h
[7] = Cmax in Sprague-Dawley rat at 5 mg/kg, po by LC-MS/MS analysis; format: ADME, organism-based; design: dose 5 mg/kg, route oral; details: in vivo
Procedure, shortened: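 Male Sprague-Dawley rats (n = 2 or 3) dosed orally at 5 mg/kg in saline or water (5 mL/kg). Blood taken from the subclavian vein at 0.5, 1, 2, 4, 6 and 8 h; plasma separated by centrifugation, stored at -20 °C, and drug levels measured by LC-MS/MS. Values are mean ± SD (n = 3) or the average of two experiments.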

[8] = molecular target: T1, Beta-2 adrenergic receptor; assay: Intrinsic activity at recombinant human beta2 adrenergic receptor assessed as accumulation of cyclic AMP after 30 mins relative to isoproterenol
CYP3A4 = CYP3A4 (Homo sapiens, UniProt P08684); assay: Inhibition of CYP3A4 (unknown origin) at 10 uM relative to control; format: ADME
Rattus norvegicus [9] = assay: Cardiotoxicity in Sprague-Dawley rat assessed as increase in heart beat rate at 3 mg/kg, iv after 30 mins (reference value: 1.8 +/- 0.9%); format: toxicity, organism-based; details: in vivo, 0.5 h

T1 sequence (P07550 whole entry): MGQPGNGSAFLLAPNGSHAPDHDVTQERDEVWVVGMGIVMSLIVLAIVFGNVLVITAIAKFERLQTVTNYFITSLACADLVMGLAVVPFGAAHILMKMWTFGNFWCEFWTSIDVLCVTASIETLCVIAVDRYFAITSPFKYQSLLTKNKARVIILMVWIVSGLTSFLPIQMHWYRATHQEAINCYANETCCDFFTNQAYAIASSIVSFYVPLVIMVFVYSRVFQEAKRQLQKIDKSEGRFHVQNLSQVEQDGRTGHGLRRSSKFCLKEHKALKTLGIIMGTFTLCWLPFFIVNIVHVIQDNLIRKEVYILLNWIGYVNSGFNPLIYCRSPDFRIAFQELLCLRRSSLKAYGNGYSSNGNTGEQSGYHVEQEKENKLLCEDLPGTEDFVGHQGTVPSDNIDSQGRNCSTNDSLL
Chain of CYP3A4 (P08684 whole entry): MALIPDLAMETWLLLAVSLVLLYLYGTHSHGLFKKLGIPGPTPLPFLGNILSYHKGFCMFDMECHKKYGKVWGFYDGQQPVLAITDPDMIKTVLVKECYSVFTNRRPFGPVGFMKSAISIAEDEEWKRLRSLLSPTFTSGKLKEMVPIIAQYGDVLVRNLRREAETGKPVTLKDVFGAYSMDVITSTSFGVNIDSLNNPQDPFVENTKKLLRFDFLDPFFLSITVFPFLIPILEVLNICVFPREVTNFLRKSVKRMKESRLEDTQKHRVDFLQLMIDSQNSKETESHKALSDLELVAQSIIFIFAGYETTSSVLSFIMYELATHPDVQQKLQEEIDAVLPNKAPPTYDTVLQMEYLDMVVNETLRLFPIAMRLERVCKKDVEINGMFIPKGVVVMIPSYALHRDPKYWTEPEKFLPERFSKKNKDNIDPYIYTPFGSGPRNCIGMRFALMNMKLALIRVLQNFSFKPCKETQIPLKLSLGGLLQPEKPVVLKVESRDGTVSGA
Chain of CYP2D6 (P10635 whole entry): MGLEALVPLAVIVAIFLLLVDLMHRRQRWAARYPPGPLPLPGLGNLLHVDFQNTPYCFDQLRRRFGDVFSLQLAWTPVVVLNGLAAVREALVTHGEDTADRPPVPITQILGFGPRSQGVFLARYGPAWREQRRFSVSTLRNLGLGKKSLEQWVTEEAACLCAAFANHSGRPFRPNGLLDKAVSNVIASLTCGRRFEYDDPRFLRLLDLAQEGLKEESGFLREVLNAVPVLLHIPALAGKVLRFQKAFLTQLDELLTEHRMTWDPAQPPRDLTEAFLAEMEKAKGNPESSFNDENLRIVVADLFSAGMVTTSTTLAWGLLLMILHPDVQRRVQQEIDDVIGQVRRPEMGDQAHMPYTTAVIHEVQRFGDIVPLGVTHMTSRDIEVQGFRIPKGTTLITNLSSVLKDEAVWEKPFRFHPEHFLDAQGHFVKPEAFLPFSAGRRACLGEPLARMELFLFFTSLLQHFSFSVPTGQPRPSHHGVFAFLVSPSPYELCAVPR
Chain of Adrenoceptor beta 3 (Callithrix jacchus) (F6XZF4 as listed by the source): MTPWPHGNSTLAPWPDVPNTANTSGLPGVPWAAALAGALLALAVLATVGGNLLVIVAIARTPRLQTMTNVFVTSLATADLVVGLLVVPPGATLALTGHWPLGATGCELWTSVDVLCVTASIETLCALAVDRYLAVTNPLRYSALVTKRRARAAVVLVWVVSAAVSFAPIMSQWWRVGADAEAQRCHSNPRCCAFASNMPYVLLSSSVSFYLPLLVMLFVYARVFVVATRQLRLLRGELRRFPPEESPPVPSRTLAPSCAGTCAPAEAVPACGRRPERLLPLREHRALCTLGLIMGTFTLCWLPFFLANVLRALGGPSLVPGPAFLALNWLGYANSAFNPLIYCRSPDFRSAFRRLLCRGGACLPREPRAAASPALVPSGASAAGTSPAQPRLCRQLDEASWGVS

EC50 [1]: > 10 µM
inhibition at 10 µM (CYP2D6): < 34%
inhibition at 10 µM (CYP2C8): < 34%
EC50 [2]: > 10 µM
EC50 [3]: > 10 µM
Activity [4]: Dose-dependent effect
CLint scaled at 0.5 µM [5]: 52 mL/min/kg
Cmax [7]: 119 ng/mL
Emax at 0.5 h [8]: 4%
inhibition at 10 µM (CYP3A4): < 34%
SMILES: Cc1n[nH]c2cc(OCCNC[C@H](O)c3cccc(NS(=O)(=O)C4CCC4)c3)ccc12
Activity (Rattus norvegicus [6]): 0.9%
Activity (Rattus norvegicus [9]): 5.8%
